These results are taken from ChEMBL document CHEMBL1141679, “Design, synthesis, biochemical, and biological evaluation of nitrogen-containing trifluoro structural modifications of combretastatin A-4” (Bioorg Med Chem Lett, 2008).

In brackets after ≈: the same amount, converted by molar mass.

One assay deals with DU-145. The assay is described as follows: Cytotoxicity against human DU145 cells after 48 hrs by SRB assay. The settings on record: DU-145, 48 h. Type of assay: functional. Put shortly:
(§1)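 Cells were seeded in culture medium with 5% fetal bovine serum and incubated 24 h, then serial dilutions of compound were added. After 48 h, cells were fixed with trichloroacetic acid and stained with sulforhodamine B, and optical density was read on a plate reader. GI50 is the concentration giving a 50% reduction in net protein increase, calculated from optical density.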
(In SRB staining, fixed cells bind dye roughly in proportion to their protein.)

Assay [1] can be described thus: Inhibition of calf brain tubulin polymerization. Further details: species or system Bos taurus. Put shortly:
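Tubulin was purified from calf brain. Assembly was followed by turbidity at 350 nm. IC50 was obtained by nonlinear regression of the data.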

In a further assay the test system is NCI-H460. The assay is described as follows: Cytotoxicity against human NCI-H460 cells after 48 hrs by SRB assay. The settings on record: NCI-H460, 48 h. The class given is functional. The method in brief:
as §1

For orientation: GI50 means the concentration that inhibits growth by half. Higher therefore signals lower sensitivity of the cells. A word on the IC50: it is the point on the concentration scale where inhibition reaches its midpoint. Low readings indicate higher potency, high ones lower potency. `COc1ccc(/C=C\c2cc(F)c(F)c(F)c2)cc1O`: the GI50 in the assay on DU-145 is 0.04 µg/mL (≈ 0.143 µM); in the assay with NCI-H460, 0.2 µg/mL (≈ 0.714 µM). In addition, half-maximal inhibition in assay [1] (IC50) was put at 4500 nM.

Consider `COc1ccc(/C=C\c2cc(OC)c(OC)c(OC)c2)c(N)c1`, for which the GI50 was determined as 0.0016 µg/mL (≈ 0.00507 µM) with DU-145 and 0.0012 µg/mL (≈ 0.00381 µM) in the assay with NCI-H460. Further, half-maximal inhibition in assay [1] (IC50) required 1400 nM.

Turning to `COc1ccc(/C=C\c2cc(OC)c(OC)c(OC)c2)cc1N`, the GI50 is 0.00096 µg/mL (≈ 0.00304 µM) in the assay with DU-145 and 0.00068 µg/mL (≈ 0.00216 µM) in the assay on NCI-H460. Besides, in assay [1], the IC50 amounted to 2600 nM.

In the case of `COc1ccc(/C=C/c2cc(F)c(F)c(F)c2)c(N)c1`, the GI50 in the assay with DU-145 and with NCI-H460 was above 5 µg/mL throughout.

In the case of `COc1ccc(/C=C\c2cc(F)c(F)c(F)c2)c(N)c1`, the GI50 in the assay with DU-145 is 4.3 µg/mL (≈ 15.4 µM); with NCI-H460, above 5 µg/mL.

With `COc1ccc(/C=C\c2cc(F)c(F)c(F)c2)c([N+](=O)[O-])c1`, the GI50 in the assay on DU-145 and with NCI-H460 was above 5 µg/mL each time.

As for `COc1ccc(/C=C\c2cc(F)c(F)c(F)c2)cc1[N+](=O)[O-]`, the GI50 in the assay on DU-145 and with NCI-H460 was above 5 µg/mL each time. In addition, the IC50 in assay [1] was above 40000 nM.

For the compound `COc1ccc(/C=C/c2cc(F)c(F)c(F)c2)c([N+](=O)[O-])c1`, the GI50 in the assay with DU-145 and in the assay on NCI-H460 was above 5 µg/mL each time.

On to `COc1ccc(/C=C/c2cc(F)c(F)c(F)c2)cc1[N+](=O)[O-]`, for which the GI50 in the assay with DU-145 and with NCI-H460 was above 5 µg/mL throughout. This compound also registered an IC50 in assay [1] above 40000 nM.

For `COc1ccc(/C=C/c2cc(F)c(F)c(F)c2)cc1N`, the GI50 with DU-145 and with NCI-H460 was above 5 µg/mL throughout. Besides, the IC50 in assay [1] is above 40000 nM.

With `COc1ccc(/C=C\c2cc(F)c(F)c(F)c2)cc1N`, the GI50 was found to be 0.072 µg/mL (≈ 0.258 µM) with DU-145 and 0.11 µg/mL (≈ 0.394 µM) with NCI-H460. This compound returned an IC50 in assay [1] of 2900 nM.

On to `COc1ccc(/C=C\c2cc(OC)c(OC)c(OC)c2)cc1O` [COMBRETASTATIN A4], for which the GI50 in the assay with DU-145 was found to be 0.0008 µg/mL (≈ 0.00253 µM); with NCI-H460, 0.0006 µg/mL (≈ 0.0019 µM).
